ChEMBL document CHEMBL1122970, “Synthesis and antitumor and antiviral activities of a series of 1-beta-D-ribofuranosyl-5-halocytosine (5-halocytidine) cyclic 3',5'-monophosphates” (1985)
Several values for one entry are separate records, joined by “and”; a condition that tells them apart may be missing. Equal entries are not always repeated. Activity calls are given as the source filed them. No cut-off for these calls is given here.

test system: Vaccinia virus; assay: Antiviral activity against Vaccinia virus strain Elstree was evaluated in african green monkey kidney; assay type: functional, Orthopoxvirus vaccinia; details: not given

Point of comparison: `Nc1nc(=O)n([C@@H]2O[C@H](COP(=O)(O)O)[C@@H](O)[C@H]2O)cc1F`, ED50 9e-05 µM. Against it:
- N.Nc1nc(=O)n([C@@H]2O[C@@H]3CO[PH](O)(O)O[C@H]3[C@H]2O)cc1Cl — higher, > 5000 µM
- Nc1ccn([C@@H]2O[C@H](CO)[C@@H](O)[C@@H]2O)c(=O)n1 [CYTARABINE] — 3800-fold higher, 0.34 µM
- N.Nc1nc(=O)n([C@@H]2O[C@@H]3CO[PH](O)(O)O[C@H]3[C@H]2O)cc1F — far higher, 290 µM

test system: P388; assay: In vitro antitumor activity against P388 cell line in mice.; assay type: functional, Mus musculus; details: not given
Method in brief: (§1)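 Cells at 1 × 10⁶ cells/mL were incubated with filter-sterilized compound in growth medium, in duplicate, at log concentrations from 1 × 10⁻⁹ to 1 × 10⁻⁴ M. After 48 h at 37 °C, Coulter counts were taken and growth was expressed as a percentage of untreated controls. ID₅₀ is the concentration giving 50% growth inhibition.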

Point of comparison: `N.Nc1nc(=O)n([C@@H]2O[C@@H]3CO[PH](O)(O)O[C@H]3[C@H]2O)cc1F`, ID50 0.31 µM. Against it:
- Nc1nc(=O)n([C@@H]2O[C@H](COP(=O)(O)O)[C@@H](O)[C@H]2O)cc1F — 10-fold higher, 3.1 µM
- Nc1ccn([C@@H]2O[C@H](CO)[C@@H](O)[C@@H]2O)c(=O)n1 [CYTARABINE] — 3.9-fold higher, 1.2 µM

test system: P388; assay: In vitro antitumor activity against P388 cell line in mice; B indicates inactive at 10e-1 mmol/L; assay type: functional, cell-based; details: Mus musculus; method in brief: as §1

For `N.Nc1nc(=O)n([C@@H]2O[C@@H]3CO[PH](O)(O)O[C@H]3[C@H]2O)cc1Cl`, the ID50 was “inactive”.

test system: Human respirovirus 3; assay: Antiviral activity against Para influenza virus type 3 strain C243 was evaluated in african green monkey kidney; assay type: functional; details: not given

Point of comparison: `Nc1nc(=O)n([C@@H]2O[C@H](COP(=O)(O)O)[C@@H](O)[C@H]2O)cc1F`, ED50 20 µM. Against it:
- N.Nc1nc(=O)n([C@@H]2O[C@@H]3CO[PH](O)(O)O[C@H]3[C@H]2O)cc1Cl — higher, > 5000 µM
- Nc1ccn([C@@H]2O[C@H](CO)[C@@H](O)[C@@H]2O)c(=O)n1 [CYTARABINE] — higher, > 500 µM
- N.Nc1nc(=O)n([C@@H]2O[C@@H]3CO[PH](O)(O)O[C@H]3[C@H]2O)cc1F — higher, > 5000 µM

test system: L1210; assay: In vitro antitumor activity against L1210 cell line in mice; B indicates inactive at 10e-1 mmol/L; assay type: functional, cell-based; details: Mus musculus; method in brief: as §1

For `N.Nc1nc(=O)n([C@@H]2O[C@@H]3CO[PH](O)(O)O[C@H]3[C@H]2O)cc1Cl`, the ID50 was “inactive”.

test system: Vesicular stomatitis virus; assay: Antiviral activity against Vesicular stomatitis virus strain indiana was evaluated in african green monkey kidney; assay type: functional; details: not given
Method in brief: (§2)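 Confluent Vero monolayers (4 × 10⁴ cells/well, EMEM with 10% heat-inactivated newborn bovine serum, 24 h at 37 °C, 5% CO₂) were infected per well with Cox B1 200, Reo 3 470 or VSV 2 TCID₅₀ units. After 30 min adsorption, compound was added at seven 0.5-log steps, final 5 × 10⁻⁶ to 5 × 10⁻³ M, in duplicate wells. CPE was scored microscopically 0–4 at 72 h to give VR, and ED₅₀ was checked on crystal-violet-stained plates.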

Point of comparison: `N.Nc1nc(=O)n([C@@H]2O[C@@H]3CO[PH](O)(O)O[C@H]3[C@H]2O)cc1F`, ED50 5000 µM. Against it:
- N.Nc1nc(=O)n([C@@H]2O[C@@H]3CO[PH](O)(O)O[C@H]3[C@H]2O)cc1Cl — higher, > 5000 µM

test system: Vesicular stomatitis virus; assay: In vitro antiviral activity against Vesicular stomatitis virus strain indiana was evaluated in african green monkey kidney; assay type: functional; details: not given; method in brief: as §2

Point of comparison: `N.Nc1nc(=O)n([C@@H]2O[C@@H]3CO[PH](O)(O)O[C@H]3[C@H]2O)cc1Cl`, Virus rating 0. Against it:
- N.Nc1nc(=O)n([C@@H]2O[C@@H]3CO[PH](O)(O)O[C@H]3[C@H]2O)cc1F — higher, 0.2

test system: Human alphaherpesvirus 1; assay: In vitro antiviral activity against Herpes simplex virus -1 strain KOS was evaluated in african green monkey kidney; assay type: functional; details: not given

Point of comparison: `Nc1ccn([C@@H]2O[C@H](CO)[C@@H](O)[C@@H]2O)c(=O)n1` [CYTARABINE], Virus rating 2.7. Against it:
- Nc1nc(=O)n([C@@H]2O[C@H](COP(=O)(O)O)[C@@H](O)[C@H]2O)cc1F — lower, 1.2
- N.Nc1nc(=O)n([C@@H]2O[C@@H]3CO[PH](O)(O)O[C@H]3[C@H]2O)cc1Cl — lower, 0
- N.Nc1nc(=O)n([C@@H]2O[C@@H]3CO[PH](O)(O)O[C@H]3[C@H]2O)cc1F — lower, 0.6

test system: Coxsackievirus B1; assay: Antiviral activity against Coxsackie B1 strain HA 201468 was evaluated in african green monkey kidney; assay type: functional; details: not given; method in brief: as §2

`N.Nc1nc(=O)n([C@@H]2O[C@@H]3CO[PH](O)(O)O[C@H]3[C@H]2O)cc1Cl` and `N.Nc1nc(=O)n([C@@H]2O[C@@H]3CO[PH](O)(O)O[C@H]3[C@H]2O)cc1F` cannot be ordered by ED50: over 5000 µM for the first, over 5000 µM for the second.

test system: Human alphaherpesvirus 1; assay: Antiviral activity against Herpes simplex virus -1 strain KOS was evaluated in african green monkey kidney; assay type: functional; details: not given

Point of comparison: `Nc1ccn([C@@H]2O[C@H](CO)[C@@H](O)[C@@H]2O)c(=O)n1` [CYTARABINE], ED50 0.34 µM. Against it:
- N.Nc1nc(=O)n([C@@H]2O[C@@H]3CO[PH](O)(O)O[C@H]3[C@H]2O)cc1Cl — higher, > 5000 µM
- N.Nc1nc(=O)n([C@@H]2O[C@@H]3CO[PH](O)(O)O[C@H]3[C@H]2O)cc1F — 650-fold higher, 220 µM

test system: Human alphaherpesvirus 2; assay: In vitro antiviral activity against Herpes simplex virus -2 strain MS was evaluated in african green monkey kidney; assay type: functional; details: not given

Point of comparison: `Nc1nc(=O)n([C@@H]2O[C@H](COP(=O)(O)O)[C@@H](O)[C@H]2O)cc1F`, Virus rating 2. Against it:
- N.Nc1nc(=O)n([C@@H]2O[C@@H]3CO[PH](O)(O)O[C@H]3[C@H]2O)cc1Cl — lower, 0.1
- Nc1ccn([C@@H]2O[C@H](CO)[C@@H](O)[C@@H]2O)c(=O)n1 [CYTARABINE] — higher, 2.7
- N.Nc1nc(=O)n([C@@H]2O[C@@H]3CO[PH](O)(O)O[C@H]3[C@H]2O)cc1F — lower, 0.9

test system: L1210; assay: In vitro antitumor activity against L1210 cell line in mice.; assay type: functional, Mus musculus; details: not given; method in brief: as §1

Point of comparison: `Nc1nc(=O)n([C@@H]2O[C@H](COP(=O)(O)O)[C@@H](O)[C@H]2O)cc1F`, ID50 3.4 µM. Against it:
- Nc1ccn([C@@H]2O[C@H](CO)[C@@H](O)[C@@H]2O)c(=O)n1 [CYTARABINE] — within 1.5-fold, 2.5 µM
- N.Nc1nc(=O)n([C@@H]2O[C@@H]3CO[PH](O)(O)O[C@H]3[C@H]2O)cc1F — 11-fold lower, 0.31 µM

test system: Human alphaherpesvirus 2; assay: Antiviral activity against Herpes simplex virus -2 strain MS was evaluated in african green monkey kidney; assay type: functional; details: not given

Point of comparison: `Nc1ccn([C@@H]2O[C@H](CO)[C@@H](O)[C@@H]2O)c(=O)n1` [CYTARABINE], ED50 1.1 µM. Against it:
- Nc1nc(=O)n([C@@H]2O[C@H](COP(=O)(O)O)[C@@H](O)[C@H]2O)cc1F — lower, < 0.5 µM
- N.Nc1nc(=O)n([C@@H]2O[C@@H]3CO[PH](O)(O)O[C@H]3[C@H]2O)cc1Cl — higher, > 5000 µM
- N.Nc1nc(=O)n([C@@H]2O[C@@H]3CO[PH](O)(O)O[C@H]3[C@H]2O)cc1F — 84-fold higher, 92 µM

test system: Coxsackievirus B1; assay: In vitro antiviral activity against Coxsackie B1 strain HA 201468 was evaluated in african green monkey kidney; assay type: functional; details: not given; method in brief: as §2

Point of comparison: `N.Nc1nc(=O)n([C@@H]2O[C@@H]3CO[PH](O)(O)O[C@H]3[C@H]2O)cc1Cl`, Virus rating 0. Against it:
- N.Nc1nc(=O)n([C@@H]2O[C@@H]3CO[PH](O)(O)O[C@H]3[C@H]2O)cc1F — the same, 0

test system: Mammalian orthoreovirus 3; assay: Antiviral activity against Reovirus type 3 strain Abney was evaluated in african green monkey kidney; assay type: functional; details: not given; method in brief: as §2

`N.Nc1nc(=O)n([C@@H]2O[C@@H]3CO[PH](O)(O)O[C@H]3[C@H]2O)cc1Cl` and `N.Nc1nc(=O)n([C@@H]2O[C@@H]3CO[PH](O)(O)O[C@H]3[C@H]2O)cc1F` cannot be ordered by ED50: over 5000 µM for the first, over 5000 µM for the second.

test system: Human respirovirus 3; assay: In vitro antiviral activity against Para influenza virus type 3 strain C243 was evaluated in african green monkey kidney; assay type: functional; details: not given

Point of comparison: `N.Nc1nc(=O)n([C@@H]2O[C@@H]3CO[PH](O)(O)O[C@H]3[C@H]2O)cc1F`, Virus rating 0.1. Against it:
- Nc1nc(=O)n([C@@H]2O[C@H](COP(=O)(O)O)[C@@H](O)[C@H]2O)cc1F — higher, 1
- N.Nc1nc(=O)n([C@@H]2O[C@@H]3CO[PH](O)(O)O[C@H]3[C@H]2O)cc1Cl — lower, 0
- Nc1ccn([C@@H]2O[C@H](CO)[C@@H](O)[C@@H]2O)c(=O)n1 [CYTARABINE] — lower, 0

test system: Human alphaherpesvirus 1; assay: Antiviral activity against Herpes simplex virus -1 strain MS was evaluated in african green monkey kidney; assay type: functional; details: not given

`Nc1nc(=O)n([C@@H]2O[C@H](COP(=O)(O)O)[C@@H](O)[C@H]2O)cc1F` gave an ED50 of 20 µM.

test system: Vero; assay: In vitro cytotoxicity against Vero cells.; assay type: functional, Chlorocebus sabaeus; details: not given

Point of comparison: `Nc1ccn([C@@H]2O[C@H](CO)[C@@H](O)[C@@H]2O)c(=O)n1` [CYTARABINE], Cytotoxicity 0.0005 mM. Against it:
- N.Nc1nc(=O)n([C@@H]2O[C@@H]3CO[PH](O)(O)O[C@H]3[C@H]2O)cc1Cl — 10000-fold higher, 5 mM

With `N.Nc1nc(=O)n([C@@H]2O[C@@H]3CO[PH](O)(O)O[C@H]3[C@H]2O)cc1F` the Cytotoxicity was 0.2 mM l-1 and 0.5 mM l-1.

test system: Mammalian orthoreovirus 3; assay: In vitro antiviral activity against Reovirus type 3 strain Abney was evaluated in african green monkey kidney; assay type: functional; details: not given; method in brief: as §2

Point of comparison: `N.Nc1nc(=O)n([C@@H]2O[C@@H]3CO[PH](O)(O)O[C@H]3[C@H]2O)cc1Cl`, Virus rating 0. Against it:
- N.Nc1nc(=O)n([C@@H]2O[C@@H]3CO[PH](O)(O)O[C@H]3[C@H]2O)cc1F — the same, 0

test system: Vaccinia virus; assay: In vitro antiviral activity against Vaccinia virus strain Elstree was evaluated in african green monkey kidney; assay type: functional, Orthopoxvirus vaccinia; details: not given

Point of comparison: `N.Nc1nc(=O)n([C@@H]2O[C@@H]3CO[PH](O)(O)O[C@H]3[C@H]2O)cc1F`, Virus rating 0.6. Against it:
- Nc1nc(=O)n([C@@H]2O[C@H](COP(=O)(O)O)[C@@H](O)[C@H]2O)cc1F — higher, 1.4
- N.Nc1nc(=O)n([C@@H]2O[C@@H]3CO[PH](O)(O)O[C@H]3[C@H]2O)cc1Cl — lower, 0
- Nc1ccn([C@@H]2O[C@H](CO)[C@@H](O)[C@@H]2O)c(=O)n1 [CYTARABINE] — higher, 2.8
